Measurements: ChEMBL document CHEMBL1129428 (J Med Chem, 1996)

What was measured:
Mus musculus [1] = assay: Anticonvulsant activity after intraperitoneal injection into mice by using MES screen test after 0.5 hr; type: functional
Mus musculus [2] = assay: Anticonvulsant activity after intraperitoneal injection into mice measured in a maximal electroshock scree (MES) screen; type: functional
Rattus norvegicus [3] = assay: Compound was tested for anticonvulsant activity after Oral Administration into Rats by using MES screen test after 1h,dose 50 mg/kg; number of rats out of four which were protected; type: functional
In short: (§1)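 Rats received the compound orally. […] Rats were tested in the MES screen at 0.25, 0.5, 1, 2 and 4 h. Each value is the number of rats protected out of 4. The test followed NINDS procedures.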

Rattus norvegicus [4] = assay: Compound was tested for anticonvulsant activity after Oral Administration into Rats by using MES screen test after 0.5h,dose 50 mg/kg; number of rats out of four which were protected; type: functional; in short: as §1
Mus musculus [5] = assay: Toxicity after intraperitoneal injection into mice by using toxicity screen test after 0.5 hr; type: organism-based; conditions: in vivo, ip
In short: (§2)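 Mice injected intraperitoneally at 30, 100 and 300 mg/kg and examined 0.5 and 4 h afterwards. Each entry is the minimum dose giving activity (MES protection, scPTZ protection, or rotorod failure for neurotoxicity) in half or more of the mice. Activity is called absent if nothing occurs at 300 mg/kg.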

Rattus norvegicus [6] = assay: Compound was tested for anticonvulsant activity after Oral Administration into Rats by using MES screen test after 0.25h,dose 50 mg/kg; number of rats out of four which were protected; type: functional; in short: as §1
Mus musculus [7] = assay: Anticonvulsant activity after intraperitoneal injection into mice by using scPTZ screen after 0.5 hr; type: functional
Mus musculus [8] = assay: Compound was tested for toxicity after intraperitoneal injection into mice by using toxicity screen test after 4 hr; type: organism-based; conditions: in vivo, ip; in short: as §2
Rattus norvegicus [9] = assay: Compound was tested for anticonvulsant activity after Oral Administration into Rats by using MES screen test after 4h,dose 50 mg/kg; number of rats out of four which were protected; type: functional; in short: as §1
Rattus norvegicus [10] = assay: Compound was tested for anticonvulsant activity after Oral Administration into Rats by using MES screen test after 2h,dose 50 mg/kg; number of rats out of four which were protected; type: functional; in short: as §1
Mus musculus [11] = assay: Anticonvulsant activity after intraperitoneal injection into mice by using scPTZ screen test after 4 hr; type: functional
Rattus norvegicus [12] = assay: Compound was tested for anticonvulsant activity after Oral Administration into Rats by using MES screen test after 2h,dose 12.5 mg/kg; number of rats out of four which were protected; type: functional; in short: as §1
Rattus norvegicus [13] = assay: Compound was tested for anticonvulsant activity after Oral Administration into Rats by using MES screen test after 0.25h,dose 12.5 mg/kg; No activity was demonstarted; type: functional, organism-based; set-up: dose 12.5 mg/kg; in short: as §1
Rattus norvegicus [14] = assay: Anticonvulsant activity after oral administration into rats; type: functional; set-up: concentration or dose not given beside the values
Rattus norvegicus [15] = assay: Compound was tested for anticonvulsant activity after Oral Administration into Rats by using MES screen test after 1h,dose 12.5 mg/kg; number of rats out of four which were protected; type: functional; in short: as §1
Rattus norvegicus [16] = assay: Compound was tested for anticonvulsant activity after Oral Administration into Rats by using MES screen test after 4h,dose 12.5 mg/kg; number of rats out of four which were protected; type: functional; in short: as §1
Rattus norvegicus [17] = assay: Compound was tested for anticonvulsant activity after Oral Administration into Rats by using MES screen test after 0.25h,dose 12.5 mg/kg; number of rats out of four which were protected; type: functional; in short: as §1

Structure (SMILES)	Dose (Mus musculus [1]) [mg/kg]	Dose (Mus musculus [2]) [mg/kg]	Activity (Rattus norvegicus [3])	Activity (Rattus norvegicus [4])	Dose (Mus musculus [5]) [mg/kg]	Activity (Rattus norvegicus [6])	Dose (Mus musculus [7]) [mg/kg]	Dose (Mus musculus [8]) [mg/kg]	Activity (Rattus norvegicus [9])	Activity (Rattus norvegicus [10])	Dose (Mus musculus [11]) [mg/kg]	Activity (Rattus norvegicus [12])	Activity (Rattus norvegicus [13])	Activity (Rattus norvegicus [14])	Activity (Rattus norvegicus [15])	Activity (Rattus norvegicus [16])	Activity (Rattus norvegicus [17])
NC(=O)N/N=C\c1ccc(Oc2cccc(F)c2)cc1	30	300	4	4	300	4	100	300	4	4	–	–	–	–	–	–	–
C/C(=N/NC(N)=O)c1ccccc1Oc1ccc(Br)cc1	–	–	–	–	300	–	–	–	–	–	–	–	–	–	–	–	–
NC(=O)N/N=C/c1ccc(Oc2ccc(I)cc2)cc1	30	30	4	4	300	3	100	100	4	4	300	–	–	–	–	–	–
CC/C(=N/NC(N)=O)c1ccccc1Oc1ccc(Cl)cc1	300	300	–	–	–	–	–	–	–	–	–	–	–	–	–	–	–
NC(=O)N/N=C\c1ccc(S(=O)(=O)c2ccccc2)cc1	–	300	–	–	–	–	–	–	–	–	–	–	–	–	–	–	–
CC/C(=N/NC(N)=O)c1ccccc1Oc1ccc(Br)cc1	–	–	–	–	–	–	–	300	–	–	–	–	–	–	–	–	–
Cc1ccc(Oc2ccc(/C=N/NC(N)=O)cc2)cc1C	100	30	–	–	–	–	300	300	–	–	–	4	No activity	2	4	4	–
NC(=O)N/N=C/c1ccc(Oc2ccc(Cl)cc2)cc1	30	30	4	4	300	4	30	30	4	4	–	–	–	–	–	–	–
N=C(S)N/N=C/c1ccc(Oc2ccc(F)cc2)cc1	30	30	–	–	100	–	30	30	–	–	30	3	No activity	2	2	1	–
NC(=O)N/N=C/c1ccc(Oc2ccc(F)cc2F)cc1	30	30	4	4	–	3	100	–	4	4	–	–	–	–	–	–	–
NC(=O)N/N=C/c1ccc(Oc2ccccc2Cl)cc1	30	30	4	4	300	3	100	–	4	4	300	–	–	–	–	–	–
CCCc1ccccc1Oc1ccc(/C=N/NC(N)=O)cc1	100	30	–	–	300	–	–	–	–	–	–	4	–	3	4	4	3
NC(=O)C(=O)N/N=C/c1ccc(Oc2ccc(F)cc2)cc1	–	–	–	–	300	–	–	300	–	–	–	–	–	–	–	–	–
